An excerpt weighted towards active compounds, which were near 1.7% of everything screened.
SR-BI HDL uptake – inhibitors of SR-BI mediated HDL lipid uptake, primary screen, ldlA[mSR-BI] cells, fluorescence, single point. Scavenger receptor class B member 1 (Mus musculus), Q61009. ldlA[mSR-BI] CHO cells, DiI-HDL uptake fluorescence, 3 h. inhibition, % at 12.5 µM. 320,000 tested, 0.96% active. AID 488896, 2010;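 active means mean replicate inhibition of at least 70% and a set share of replicates each scoring 70 or more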
Statin myotox sup – suppressors of statin myotoxicity in C2C12 myotubes, primary screen, cell-based, single point, plate reader; C2C12 myotubes + simvastatin, ATP luminescence, 48 h; scaled: DMSO 0, geranylgeraniol control 100; rescue of ATP level, % at 7.49 µM; 330,000 tested, 0.78% active; AID 602340, 2012;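 active means mean ATP rescue above about 67%, or every replicate alone reaching that limit, limit read from the data, passing the limit was not always enough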;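 further: myotubes were challenged with 10 µM simvastatin during compound exposure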
Vif imaging – HIV Vif self-association inhibitors, primary screen, imaging, HEK293T, single point | HEK293T cells, Vif self-association by quenched fluorescence, 24 h | inhibition, % at 7.49 µM | 340,000 tested, 0.35% active; in the data active means inhibition above about 50%, passing the limit was not always enough
SR-BI uptake up – activators of SR-BI mediated DiI-HDL uptake, primary screen, ldlA[mSR-BI] CHO cells, DiI fluorescence; 320,000 tested, 0.096% active; activation, % at 12.5 µM; 3 h; 100 = double the neutral-control signal;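 active means mean replicate activation of at least 60% and every replicate at or above 60%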
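System: LDL receptor-deficient CHO ldlA cells overexpressing murine SR-BI | Timing: 3 h uptake period with compound, 37 °C | Medium: HEPES-buffered (25 mM, pH 7.4) F12 plus 0.5% BSA | Dosing: Single-point compound dose | Signal: Bottom-read fluorescence, 550/595 nm | Read-out: Retained DiI signal reflecting DiI-HDL uptake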
Hits are given with their value; i = inactive; nt = no result shown.

SMILES	SR-BI HDL uptake	Statin myotox sup	Vif imaging	SR-BI uptake up
COc1cc([N+](=O)[O-])ccc1NC(=O)Nc1nc2c(s1)CCCC2	72	nt	nt	i
O=C(c1cnn2c(C(F)F)cc(-c3ccccc3)nc12)N1CCc2ccccc21	i	118.0	i	i
CC(Sc1nc(-c2ccccc2)cc(C(F)(F)F)n1)C(=O)N1CCCC1 (configuration not stated)	i	i	i	i
C[C@@H]1CCCCO[C@@H](CN(C)C(=O)Cc2ccccc2)[C@@H](C)CN([C@H](C)CO)C(=O)c2cc(NC(=O)Cc3ccccc3)ccc2O1	nt	i	nt	nt
Cc1nn(Cc2c(Cl)cccc2Cl)c(C)c1NC(=O)c1cnn2c(C(F)F)cc(-c3ccccc3)nc12	i	i	104.0	i
O=C(c1ccc(F)cc1)N1[C@@H](CO)[C@@H]2c3ccccc3NC[C@@H]21	nt	i	nt	nt
CCN(CC)c1ccc2cc(C(N)=O)c(=O)oc2c1	i	i	131.6	i
CC(=O)Nc1cccc(/C(C)=N/NC(=S)NC(C)C)c1	i	nt	i	i
CCOc1ccccc1/C=N/NC(=O)c1ccc(Cn2cc([N+](=O)[O-])cn2)o1	87	i	i	i
NC(=O)c1ccccc1NC(=O)CN1CCCCCC1	i	i	i	i
FC(F)(F)c1nnc(-c2ccccc2)nc1N1CCOCC1	i	i	i	i
CCC(=O)N(C)C[C@@H]1Oc2cc(C#CC3CC3)ccc2S(=O)(=O)N([C@H](C)CO)C[C@H]1C	nt	i	nt	nt
CC(C)CC#Cc1ccc2c(c1)O[C@@H](CN(C)C(=O)Cc1ccccn1)[C@@H](C)CN([C@H](C)CO)S2(=O)=O	nt	i	nt	nt
O=C1CN(S(=O)(=O)c2cc(Br)ccc2Br)CCN1	i	i	i	i
CC(C)N1C(=O)CCC1C(=O)N1CCN(c2ccc(F)cc2)CC1 (configuration not stated)	nt	i	i	nt
O=C(NCC(=O)N(c1ccc2c(c1)OCO2)C(C(=O)NC1CCCC1)c1ccncc1)c1ccco1 (configuration not stated)	i	66	i	i
CC(=NNC(=O)c1ccncc1)c1ccc2ccccc2c1O	127	nt	i	i
CO[C@@H]1CN(C)C(=O)c2ccc(NC(=O)Nc3ccc(Cl)cc3)cc2OC[C@@H](C)NC[C@@H]1C	nt	i	nt	nt
Cc1cccc(N2CCc3c2nc2ccc(Br)cc2c3N)c1	91	i	nt	i
C[C@@H]1CN([C@H](C)CO)C(=O)Cc2cc(NC(=O)c3ccncc3)ccc2O[C@@H]1CN(C)Cc1ccc(Cl)c(Cl)c1	nt	70	nt	nt
CC1CC(C)(C)CC2(C1)NC(=O)N(CC(=O)Nc1ccc(N3CCCCC3)cc1)C2=O (configuration not stated)	73.3	i	i	nt
COc1ccccc1-n1c2nc3ccccc3nc2c2c(=O)n(-c3cc(C)cc(C)c3)cnc21	79	nt	i	i
CCOc1ccc2ccccc2c1/C=N\NC(=O)OC	i	i	i	i
COc1ccc(-c2ccc3c(N)c(C(=O)c4ccc(OC)c(OC)c4)sc3n2)cc1	i	nt	148.3	i
CCOC(=O)N1CCC(NC(=O)c2ccc3c(c2)N(Cc2ccc(C)cc2)CCS3)CC1	i	i	i	i
SMILES	SR-BI HDL uptake	Statin myotox sup	Vif imaging	SR-BI uptake up
O=C([C@@H]1[C@@H](CO)[C@@H]2Cn3c(cccc3=O)[C@H]1N2)N1CCc2ccccc2C1	nt	i	nt	nt
Cc1cc(CNC(=O)C2CCC(=O)N(CCc3cccc(F)c3)C2)on1 (configuration not stated)	i	i	i	i
c1coc(CNc2ncnc3[nH]ncc23)c1	i	i	i	i
CCNC(=O)CON=C1c2ccccc2-c2ccccc21	i	nt	i	i
CCCS(=O)(=O)c1cnc(C2COc3ccccc3O2)nc1N (configuration not stated)	i	i	80	i
CCC(NS(=O)(=O)c1ccc(C)cc1)C(=O)Nc1ccc(NC(C)=O)cc1 (configuration not stated)	i	138	i	i
C[C@@H]1CN([C@H](C)CO)C(=O)c2cccc(NC(=O)Nc3ccc(F)cc3)c2O[C@H]1CN(C)Cc1ccccc1	nt	72.0	nt	nt
O=C(NC1CCCC1)C(c1ccc(F)cc1)N(C(=O)Cc1cccs1)c1ccc2c(c1)OCCO2 (configuration not stated)	i	i	i	i
COc1cc(C(=O)NCCC(C)C)c([N+](=O)[O-])cc1OC	82	i	i	i
Cc1ccsc1C1NC(=O)c2c(sc3c2CCN(C)C3)N1 (configuration not stated)	i	i	i	i
O=C(NNC(=O)c1ccccc1O)c1ccc(S(=O)(=O)Nc2ccccc2F)cc1	i	i	i	i
CN(C)c1ccc(/C=C2\SC(N3CCCCC3)=NC2=O)cc1	i	i	196.0	i
Cn1cnc(S(=O)(=O)N2CC[C@@H]3[C@H]2c2cc(C#Cc4ccc(F)cc4)ccc2N[C@@H]3CO)c1	nt	i	nt	nt
CC(C)NC(=O)Nc1ccc2c(c1)C(=O)N([C@@H](C)CO)C[C@H](C)[C@H](CN(C)Cc1ccccc1)O2	nt	77.0	nt	nt
Cc1cc(C(=O)Nc2cccc3c2O[C@@H](CN(C)C(=O)NC2CCCCC2)[C@H](C)CN([C@@H](C)CO)C3=O)n(C)n1	nt	i	nt	nt
